Data published in ChEMBL document CHEMBL3616366, “Design, synthesis and biological activity of new amides derived from 3-methyl-3-phenyl-2,5-dioxo-pyrrolidin-1-yl-acetic acid” (Eur J Med Chem, 2015).
Calls of active or inactive are those of the source.

What was measured:
Mus musculus [1] = assay: Anticonvulsant activity in albino CD-1 mouse assessed as protection against maximal electroshock-induced seizure at 30 to 300 mg/kg, ip measured after 0.5 hrs; format: functional; settings: for minimal effective dose: CD-1, ip, read-out: MED
How it was run: (§1)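 Male CD-1 mice (16–26 g), compound suspended in 0.5% methylcellulose/water, i.p. at 30, 100, 300 mg/kg; four mice per group, each used once. Electroconvulsion by electrical stimulus 0.2 s at 50 Hz; protection scored at 0.5 and 2 h. Value is minimum dose showing activity.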

Mus musculus [2] = assay: Anticonvulsant activity in albino CD-1 mouse assessed as protection against maximal electroshock-induced seizure at 30 to 300 mg/kg, ip measured after 2.0 hrs; format: functional; settings: for minimal effective dose: CD-1, ip, read-out: MED; how it was run: as §1
Mus musculus [3] = assay: Anticonvulsant activity in albino CD-1 mouse assessed as protection against subcutaneous pentylenetetrazole-induced seizure at 30 to 300 mg/kg, ip measured after 0.5 hrs; format: functional; settings: for minimal effective dose: CD-1, 0.5 h, read-out: MED
How it was run: (§2)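 Male CD-1 mice given compound i.p. (0.5% methylcellulose suspension) at 30, 100, 300 mg/kg, four per group; pentylenetetrazole 85 mg/kg s.c. at 0.5 or 2 h. Absence of clonic convulsions (≥5 s) over 30 min observation counts as protection. Minimum active dose reported.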

Mus musculus [4] = assay: Anticonvulsant activity in albino CD-1 mouse assessed as protection against subcutaneous pentylenetetrazole-induced seizure at 30 to 300 mg/kg, ip measured after 2.0 hrs; format: functional; settings: for minimal effective dose: CD-1, 2 h, read-out: MED; how it was run: as §2
Mus musculus [5] = assay: Neurotoxicity in albino CD-1 mouse assessed as motor impairment at 30 to 300 mg/kg mg/kg, ip measured after 0.5 hrs by rotarod test; format: toxicity, organism-based; settings: in vivo
How it was run: (§3)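 Rotarod in male CD-1 mice at 0.5 and 2 h after i.p. 30, 100 or 300 mg/kg (methylcellulose suspension); motor impairment = inability to keep balance on rod turning at 10 rpm for at least 1 min. Minimum neurotoxic dose reported.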

Mus musculus [6] = assay: Neurotoxicity in albino CD-1 mouse assessed as motor impairment at 30 to 300 mg/kg mg/kg, ip measured after 2 hrs by rotarod test; format: toxicity, organism-based; settings: in vivo; how it was run: as §3
Mus musculus [7] = assay: Neurotoxicity in albino CD-1 mouse assessed as mouse mortality at 300 mg/kg mg/kg, ip measured after 0.5 hrs; format: toxicity, organism-based; settings: in vivo
How it was run: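 Male albino CD-1 mice (16–26 g), four per group, each used once. Compounds were suspended in 0.5% methylcellulose/water and injected i.p. at 30, 100 and 300 mg/kg. Acute motor impairment was scored by rotarod at 0.5 and 2 h: inability to stay on a rod turning at 10 rpm for at least 1 min.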

Mus musculus [8] = assay: Anticonvulsant activity in ip dosed albino CD-1 mouse assessed as protection against 6 Hz current-induced seizure measured after 0.5 hrs; format: functional; settings: CD-1, ip, read-out: MED
How it was run: (§4)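 6-Hz psychomotor test: corneal stimulation 32 mA, 0.2 ms monopolar rectangular pulses at 6 Hz for 3 s, mice restrained then released to observation cage. Protected if normal exploratory behaviour resumes within 10 s. Doses 30, 100, 300 mg/kg i.p.; read at 0.5 and 2 h; minimum active dose.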

Mus musculus [9] = assay: Anticonvulsant activity in ip dosed albino CD-1 mouse assessed as protection against 6 Hz current-induced seizure measured after 2.0 hrs; format: functional; settings: CD-1, ip, read-out: MED; how it was run: as §4
Mus musculus [10] = assay: Anticonvulsant activity in ip dosed albino CD-1 mouse assessed as protection against subcutaneous pentylenetetrazole-induced seizure; format: functional
How it was run: (§5)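 Quantitative work at time of peak effect previously estimated in screening; groups of six mice given various i.p. doses until ≥3 points within 10–90% seizure protection (MES or scPTZ) or minimal motor impairment on rotarod (10 rpm, failure to hold ≥1 min).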

Mus musculus [11] = assay: Anticonvulsant activity in ip dosed albino CD-1 mouse assessed as protection against maximal electroshock-induced seizure measured as time to peak effect; format: functional; how it was run: as §5
Mus musculus [12] = assay: Anticonvulsant activity in ip dosed albino CD-1 mouse assessed as protection against subcutaneous pentylenetetrazole-induced seizure measured as time to peak effect; format: functional; how it was run: as §5
[13] = Neurotoxicity in ip dosed albino CD-1 mouse assessed as motor impairment by rotarod test; format: toxicity, organism-based; settings: in vivo; how it was run: as §5
[14] = Protective index, ratio of TD50 for neurotoxicity in ip dosed albino CD-1 mouse to ED50 for anticonvulsant activity in ip dosed subcutaneous pentylenetetrazole-induced seizure albino CD-1 mouse model; format: toxicity, organism-based; settings: in vivo, read-out: Ratio TD50/ED50
How it was run: (§6)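 Protective index computed as TD50 (rotarod) divided by ED50 (MES or scPTZ), both from probit analysis on groups of six i.p.-dosed mice.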

Rattus norvegicus = organism: Rattus norvegicus; assay: Displacement of [3H]BTX from voltage-sensitive sodium channel site2 in rat cerebral cortex at 100 uM measured after 60.0 mins by scintillation counting; format: tissue-based
Salmonella typhimurium [15] = assay: Mutagenic activity in Salmonella typhimurium TA100 assessed as mutagenicity index at 40 ng/ml by Ames test; format: toxicity, organism-based; settings: salmonella enterica subsp. enterica serovar typhimurium
How it was run: (§7)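 Ames TA100 liquid pre-incubation (minimal medium, 37 °C) and V. harveyi assay (BOSS medium, 30 °C); test at 40 ng/ml, triplicate. Mutagenic index = induced revertants / spontaneous revertants (DMSO control); M.I. ≥2 considered mutagenic.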

Vibrio harveyi [16] = assay: Mutagenic activity in Vibrio harveyi BB7 assessed as mutagenicity index at 40 ng/ml; format: organism-based; settings: in vivo; how it was run: as §7
Vibrio harveyi [17] = assay: Mutagenic activity in Vibrio harveyi BB7XM assessed as mutagenicity index at 40 ng/ml; format: organism-based; settings: in vivo; how it was run: as §7
Salmonella typhimurium [18] = assay: Antimutagenic activity in Salmonella typhimurium TA100 assessed as inhibition of nitroquinoline-N-oxide-induced revertant colonies by Ames test; format: functional, Salmonella enterica subsp. enterica serovar Typhimurium
How it was run: (§8)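 Revertants induced by 4-nitroquinoline-N-oxide (final 40 ng/ml) with versus without test compound; TA100 at 37 °C, V. harveyi strains at 30 °C in BOSS medium. Three independent repetitions; inhibition % = 100 − (R1/R2 × 100); 25–40% moderate, ≥40% strong.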

Vibrio harveyi [19] = assay: Antimutagenic activity in Vibrio harveyi BB7 assessed as inhibition of nitroquinoline-N-oxide-induced revertant colonies; format: functional; how it was run: as §8
Vibrio harveyi [20] = assay: Antimutagenic activity in Vibrio harveyi BB7XM assessed as inhibition of nitroquinoline-N-oxide-induced revertant colonies; format: functional; how it was run: as §8
Mus musculus [21] = assay: Anticonvulsant activity in ip dosed albino CD-1 mouse assessed as protection against maximal electroshock-induced seizure; format: functional; settings: CD-1, ip; how it was run: as §5
[22] = Protective index, ratio of TD50 for neurotoxicity in ip dosed albino CD-1 mouse to ED50 for anticonvulsant activity in ip dosed maximal electoshock-induced seizure albino CD-1 mouse model; format: toxicity, organism-based; settings: in vivo, read-out: Ratio TD50/ED50; how it was run: as §6

SMILES	MED (Mus musculus [1])	MED (Mus musculus [2])	MED (Mus musculus [3])	MED (Mus musculus [4])	MTC (Mus musculus [5])	MTC (Mus musculus [6])	minimal effective dose (Mus musculus [1])	minimal effective dose (Mus musculus [2])	minimal effective dose (Mus musculus [3])	minimal effective dose (Mus musculus [4])	Time (Mus musculus [11])	Time (Mus musculus [12])	TD50 [13]	other results
CC1(c2ccccc2)CC(=O)N(CC(=O)N2CCN(C3CCCCC3)CC2)C1=O (configuration not stated)	inactive	inactive	inactive	inactive	300 mg/kg	Non-toxic	–	–	–	–	–	–	–	Activity (Mus musculus [7]): Toxic
Cc1cccc(N2CCN(C(=O)CN3C(=O)CC(C)(c4ccccc4)C3=O)CC2)c1 (configuration not stated)	–	–	inactive	inactive	300 mg/kg	300 mg/kg	100 mg/kg	300 mg/kg	–	–	–	–	–	–
CC1(c2ccccc2)CC(=O)N(CC(=O)N2CCN(c3cccc(C(F)(F)F)c3)CC2)C1=O (configuration not stated)	–	–	inactive	inactive	Non-toxic	Non-toxic	300 mg/kg	300 mg/kg	–	–	–	–	–	minimal effective dose (Mus musculus [8]): 300 mg/kg; minimal effective dose (Mus musculus [9]): 300 mg/kg
CC1(c2ccccc2)CC(=O)N(CC(=O)N2CCN(Cc3ccccc3)CC2)C1=O (configuration not stated)	inactive	inactive	–	–	300 mg/kg	300 mg/kg	–	–	100 mg/kg	300 mg/kg	0.5 h	0.5 h	205 mg/kg	ED50 (Mus musculus [10]): 96.5 mg/kg; selectivity ratio [14]: 2.12
CC1(c2ccccc2)CC(=O)N(CC(=O)N2CCN(c3ccccc3)CC2)C1=O (configuration not stated)	–	inactive	–	–	Non-toxic	Non-toxic	300 mg/kg	–	100 mg/kg	300 mg/kg	0.5 h	0.5 h	> 500 mg/kg	inhibition (Rattus norvegicus): 34.2%; ED50 (Mus musculus [10]): 40.9 mg/kg; selectivity ratio [14]: > 12.2
CC1(c2ccccc2)CC(=O)N(CC(=O)N2CCC(Cc3ccccc3)CC2)C1=O (configuration not stated)	inactive	–	–	inactive	Non-toxic	Non-toxic	–	300 mg/kg	100 mg/kg	–	0.5 h	0.5 h	> 500 mg/kg	Activity_index (Salmonella typhimurium [15]): 0.5; Activity_index (Vibrio harveyi [16]): 1.5; Activity_index (Vibrio harveyi [17]): 1.6; inhibition (INH) (Salmonella typhimurium [18]): 5%; inhibition (INH) (Vibrio harveyi [19]): 22%; inhibition (INH) (Vibrio harveyi [20]): 26%; ED50 (Mus musculus [10]): 60 mg/kg; selectivity ratio [14]: > 8.33
CC1(c2ccccc2)CC(=O)N(CC(=O)N2CCN(c3ccc(Cl)c(Cl)c3)CC2)C1=O (configuration not stated)	inactive	–	inactive	inactive	Non-toxic	Non-toxic	–	300 mg/kg	–	–	–	–	–	Activity_index (Salmonella typhimurium [15]): 0.3; Activity_index (Vibrio harveyi [16]): 1.2; Activity_index (Vibrio harveyi [17]): 0.7; inhibition (INH) (Salmonella typhimurium [18]): 36%; inhibition (INH) (Vibrio harveyi [19]): 47%; inhibition (INH) (Vibrio harveyi [20]): 63%
COc1cccc(N2CCN(C(=O)CN3C(=O)CC(C)(c4ccccc4)C3=O)CC2)c1 (configuration not stated)	inactive	inactive	–	inactive	Non-toxic	Non-toxic	–	–	100 mg/kg	–	–	–	–	–
CC1(c2ccccc2)CC(=O)N(CC(=O)N2CCN(c3ncccn3)CC2)C1=O (configuration not stated)	inactive	inactive	inactive	–	Non-toxic	Non-toxic	–	–	–	100 mg/kg	–	–	–	–
CC1(c2ccccc2)CC(=O)N(CC(=O)N2CCN(c3cccc(Cl)c3Cl)CC2)C1=O (configuration not stated)	inactive	inactive	–	inactive	Non-toxic	Non-toxic	–	–	300 mg/kg	–	–	–	–	–
CCC1(C)CC(=O)NC1=O (configuration not stated) [ETHOSUXIMIDE]	inactive	inactive	–	–	Non-toxic	Non-toxic	–	–	100 mg/kg	300 mg/kg	0.25 h	0.25 h	–	ED50 (Mus musculus [21]): > 500 mg/kg
CCCC(CCC)C(=O)O [VALPROIC ACID]	–	inactive	–	inactive	Non-toxic	Non-toxic	300 mg/kg	–	300 mg/kg	–	0.5 h	0.5 h	–	–
CC1(c2ccccc2)CC(=O)N(CC(=O)N2CCN(c3cccc(Cl)c3)CC2)C1=O (configuration not stated)	–	–	inactive	inactive	Non-toxic	Non-toxic	300 mg/kg	300 mg/kg	–	–	2 h	2 h	> 500 mg/kg	ED50 (Mus musculus [21]): 215 mg/kg; selectivity ratio [22]: > 2.32
CC1(c2ccccc2)CC(=O)N(CC(=O)N2CCN(c3ccc(Cl)cc3)CC2)C1=O (configuration not stated)	inactive	inactive	–	–	Non-toxic	Non-toxic	–	–	300 mg/kg	300 mg/kg	–	–	–	–
O=C1NC(=O)C(c2ccccc2)(c2ccccc2)N1 [PHENYTOIN]	–	–	inactive	inactive	100 mg/kg	100 mg/kg	30 mg/kg	30 mg/kg	–	–	1 h	1 h	59.9 mg/kg	ED50 (Mus musculus [21]): 6.65 mg/kg; ED50 (Mus musculus [10]): > 500 mg/kg; selectivity ratio [22]: 5.56
CC1(c2ccccc2)CC(=O)N(CC(=O)N2CCOCC2)C1=O (configuration not stated)	–	–	–	–	Non-toxic	Non-toxic	300 mg/kg	300 mg/kg	300 mg/kg	300 mg/kg	–	–	–	minimal effective dose (Mus musculus [8]): 100 mg/kg; minimal effective dose (Mus musculus [9]): 100 mg/kg
Cc1ccccc1N1CCN(C(=O)CN2C(=O)CC(C)(c3ccccc3)C2=O)CC1 (configuration not stated)	inactive	inactive	inactive	inactive	Non-toxic	Non-toxic	–	–	–	–	–	–	–	–
CC1(c2ccccc2)CC(=O)N(CC(=O)N2CCN(c3ccccc3Cl)CC2)C1=O (configuration not stated)	inactive	inactive	inactive	–	Non-toxic	Non-toxic	–	–	–	100 mg/kg	2 h	2 h	> 500 mg/kg	ED50 (Mus musculus [10]): 120 mg/kg; selectivity ratio [14]: > 4.16
